Laboratory results published in ChEMBL document CHEMBL4689842, “EUbOPEN Chemogenomics Library wave 1” (2021).
Values joined by “and” are separate entries in the source; they are usually repeats but may differ in a detail not shown here. Equal values may be shown once.

System: HEK-293T
Experiment: Multiplex assay against HEK293T
Type: toxicity, cell-based
Conditions: human
Procedure, shortened: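 Live cells were stained at seeding with Hoechst33342, BioTracker Green Microtubule Cytoskeleton Dye, MitoTracker Red and Annexin V Alexa Fluor 680, then imaged on a CQ1 microscope at 37°C and 5% CO2 after compound addition. CellPathfinder machine-learning gating split cells into Hoechst high-intensity objects or normal cells. Normal cells were split into healthy, pyknosed or fragmented nuclei, and pyknosed cells into mitotic or apoptotic. Tubulin, mitochondrial-mass and membrane-permeability phenotypes are per cents of healthy-nucleus cells.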

[1] = 12 h, 1 µM, compound concentration 1 uM, replicate 1
[2] = 12 h, 1 µM, compound concentration 1 uM, replicate 2
[3] = 12 h, 10 µM, compound concentration 10 uM, replicate 1
[4] = 12 h, 10 µM, compound concentration 10 uM, replicate 2
[5] = 24 h, 1 µM, compound concentration 1 uM, replicate 1
[6] = 24 h, 1 µM, compound concentration 1 uM, replicate 2
[7] = 24 h, 10 µM, compound concentration 10 uM, replicate 1
[8] = 24 h, 10 µM, compound concentration 10 uM, replicate 2
[9] = 48 h, 1 µM, compound concentration 1 uM, replicate 1
[10] = 48 h, 1 µM, compound concentration 1 uM, replicate 2
[11] = 48 h, 10 µM, compound concentration 10 uM, replicate 1
[12] = 48 h, 10 µM, compound concentration 10 uM, replicate 2

Question: For `Cc1ccccc1C(c1ccccc1C)N1C2CCC1CC(O)(c1ccccc1)C2` (configuration not stated), which “Population Apoptotic (%)” value [1] is on record?
Answer: 48%

Question: What about the “Population Healthy Nuclei (%)” value [1] of the same compound?
Answer: 40%

Question: What about the “Population Mitotic Cells (%)” value [1] of the same compound?
Answer: 51%

Question: What about the “Population Normal (%)” value [1] of the same compound?
Answer: 82%

Question: And the “Population Pyknosed Nuclei (%)” value [1]?
Answer: 48%

Question: And the “Total Cell Count” value [1]?
Answer: 233

Question: And the “Population Apoptotic (%)” value [2]?
Answer: 13%

Question: And the “Population Healthy Nuclei (%)” value [2]?
Answer: 39%

Question: And the “Population Mitotic Cells (%)” value [2]?
Answer: 86%

Question: What about the “Population Normal (%)” value [2] of the same compound?
Answer: 94%

Question: And the “Population Pyknosed Nuclei (%)” value [2]?
Answer: 55%

Question: And the “Total Cell Count” value [2]?
Answer: 261

Question: And the “Population Apoptotic (%)” value [3]?
Answer: 53%

Question: And the “Population Healthy Nuclei (%)” value [3]?
Answer: 36%

Question: And the “Population Mitotic Cells (%)” value [3]?
Answer: 46%

Question: What about the “Population Normal (%)” value [3] of the same compound?
Answer: 88%

Question: And the “Population Pyknosed Nuclei (%)” value [3]?
Answer: 54%

Question: What about the “Total Cell Count” value [3] of the same compound?
Answer: 350

Question: What about the “Population Healthy Nuclei (%)” value [4] of the same compound?
Answer: 26%

Question: And the “Population Mitotic Cells (%)” value [4]?
Answer: 78%

Question: What about the “Population Normal (%)” value [4] of the same compound?
Answer: 96%

Question: And the “Population Pyknosed Nuclei (%)” value [4]?
Answer: 69%

Question: What about the “Total Cell Count” value [4] of the same compound?
Answer: 210

Question: What about the “Population Apoptotic (%)” value [5] of the same compound?
Answer: 43%

Question: And the “Population Healthy Nuclei (%)” value [5]?
Answer: 45%

Question: What about the “Population Mitotic Cells (%)” value [5] of the same compound?
Answer: 56%

Question: What about the “Population Normal (%)” value [5] of the same compound?
Answer: 82%

Question: And the “Population Pyknosed Nuclei (%)” value [5]?
Answer: 40%

Question: And the “Total Cell Count” value [5]?
Answer: 254

Question: And the “Population Apoptotic (%)” value [6]?
Answer: 13%

Question: What about the “Population Healthy Nuclei (%)” value [6] of the same compound?
Answer: 61%

Question: What about the “Population Mitotic Cells (%)” value [6] of the same compound?
Answer: 86%

Question: And the “Population Normal (%)” value [6]?
Answer: 98%

Question: And the “Population Pyknosed Nuclei (%)” value [6]?
Answer: 32%

Question: And the “Total Cell Count” value [6]?
Answer: 355

Question: And the “Population Apoptotic (%)” value [7]?
Answer: 49%

Question: And the “Population Healthy Nuclei (%)” value [7]?
Answer: 42%

Question: What about the “Population Mitotic Cells (%)” value [7] of the same compound?
Answer: 50%

Question: What about the “Population Normal (%)” value [7] of the same compound?
Answer: 91%

Question: What about the “Population Pyknosed Nuclei (%)” value [7] of the same compound?
Answer: 48%

Question: And the “Total Cell Count” value [7]?
Answer: 339

Question: And the “Population Healthy Nuclei (%)” value [8]?
Answer: 43%

Question: What about the “Population Mitotic Cells (%)” value [8] of the same compound?
Answer: 68%

Question: What about the “Population Normal (%)” value [8] of the same compound?
Answer: 95%

Question: What about the “Population Pyknosed Nuclei (%)” value [8] of the same compound?
Answer: 53%

Question: And the “Total Cell Count” value [8]?
Answer: 229

Question: What about the “Population Healthy Nuclei (%)” value [9] of the same compound?
Answer: 49%

Question: And the “Population Mitotic Cells (%)” value [9]?
Answer: 68%

Question: And the “Population Normal (%)” value [9]?
Answer: 87%

Question: What about the “Population Pyknosed Nuclei (%)” value [9] of the same compound?
Answer: 28%

Question: What about the “Total Cell Count” value [9] of the same compound?
Answer: 301

Question: What about the “Population Healthy Nuclei (%)” value [10] of the same compound?
Answer: 85%

Question: And the “Population Mitotic Cells (%)” value [10]?
Answer: 87%

Question: What about the “Population Normal (%)” value [10] of the same compound?
Answer: 98%

Question: What about the “Population Pyknosed Nuclei (%)” value [10] of the same compound?
Answer: 10%

Question: What about the “Total Cell Count” value [10] of the same compound?
Answer: 568

Question: And the “Population Apoptotic (%)” value [11]?
Answer: 50%

Question: And the “Population Healthy Nuclei (%)” value [11]?
Answer: 45%

Question: What about the “Population Mitotic Cells (%)” value [11] of the same compound?
Answer: 49%

Question: What about the “Population Normal (%)” value [11] of the same compound?
Answer: 91%

Question: What about the “Population Pyknosed Nuclei (%)” value [11] of the same compound?
Answer: 42%

Question: And the “Total Cell Count” value [11]?
Answer: 372

Question: What about the “Population Apoptotic (%)” value [12] of the same compound?
Answer: 23%

Question: And the “Population Healthy Nuclei (%)” value [12]?
Answer: 72%

Question: What about the “Population Mitotic Cells (%)” value [12] of the same compound?
Answer: 76%

Question: And the “Population Normal (%)” value [12]?
Answer: 97%

Question: What about the “Population Pyknosed Nuclei (%)” value [12] of the same compound?
Answer: 24%

Question: What about the “Total Cell Count” value [12] of the same compound?
Answer: 302

Question: For `CN(c1ccccc1CNc1nc(Nc2ccc3c(c2)CC(=O)N3)ncc1C(F)(F)F)S(C)(=O)=O`, which “Population Apoptotic (%)” value [3] is on record?
Answer: 20% and 22%

Question: What about the “Population Fragmented Nuclei (%)” value [3] of the same compound?
Answer: 24% and 17%

Question: And the “Population Healthy Nuclei (%)” value [3]?
Answer: 40% and 71%

Question: And the “Population Hoechst High Intensity Objects (%)” value [3]?
Answer: 21% and 10%

Question: And the “Population Membrane Permeable-Phenotype (%)” value [3]?
Answer: 10%

Question: What about the “Population Mitotic Cells (%)” value [3] of the same compound?
Answer: 80% and 77%

Question: What about the “Population Normal (%)” value [3] of the same compound?
Answer: 78% and 89%

Question: What about the “Population Pyknosed Nuclei (%)” value [3] of the same compound?
Answer: 35%

Question: What about the “Total Cell Count” value [3] of the same compound?
Answer: 538 and 612

Question: What about the “Population Apoptotic (%)” value [4] of the same compound?
Answer: 17%

Question: And the “Population Fragmented Nuclei (%)” value [4]?
Answer: 3% and 5%

Question: What about the “Population Healthy Nuclei (%)” value [4] of the same compound?
Answer: 85% and 90%

Question: What about the “Population Membrane Permeable-Phenotype (%)” value [4] of the same compound?
Answer: 5% and 1%

Question: And the “Population Mitochondria Different-Phenotype (%)” value [4]?
Answer: 37%

Question: And the “Population Mitotic Cells (%)” value [4]?
Answer: 82%

Question: What about the “Population Normal (%)” value [4] of the same compound?
Answer: 92% and 97%

Question: And the “Population Pyknosed Nuclei (%)” value [4]?
Answer: 10% and 4%

Question: And the “Total Cell Count” value [4]?
Answer: 896 and 1228

Question: And the “Population Apoptotic (%)” value [7]?
Answer: 23% and 26%

Question: What about the “Population Fragmented Nuclei (%)” value [7] of the same compound?
Answer: 24% and 15%

Question: And the “Population Healthy Nuclei (%)” value [7]?
Answer: 40% and 78%

Question: What about the “Population Hoechst High Intensity Objects (%)” value [7] of the same compound?
Answer: 17% and 10%

Question: And the “Population Membrane Permeable-Phenotype (%)” value [7]?
Answer: 4% and 9%

Question: And the “Population Mitotic Cells (%)” value [7]?
Answer: 76% and 73%

Question: And the “Population Normal (%)” value [7]?
Answer: 82% and 89%

Question: And the “Total Cell Count” value [7]?
Answer: 531 and 582

Question: And the “Population Apoptotic (%)” value [8]?
Answer: 17% and 15%

Question: What about the “Population Healthy Nuclei (%)” value [8] of the same compound?
Answer: 83%

Question: What about the “Population Hoechst High Intensity Objects (%)” value [8] of the same compound?
Answer: 8% and 4%

Question: What about the “Population Membrane Permeable-Phenotype (%)” value [8] of the same compound?
Answer: 3% and 2%

Question: And the “Population Mitochondria Different-Phenotype (%)” value [8]?
Answer: 41%

Question: What about the “Population Mitotic Cells (%)” value [8] of the same compound?
Answer: 82% and 84%

Question: And the “Population Normal (%)” value [8]?
Answer: 91% and 95%

Question: And the “Total Cell Count” value [8]?
Answer: 898 and 1570
